What was measured:
[1] = system: Rattus norvegicus; assay: Inhibition of KMO in po dosed Sprague-Dawley rat plasma assessed as elevation in anthranilic acid plasma level by […] analysis; format: functional, organism-based
[2] = Tmax in Sprague-Dawley rat plasma at 10 mg equivalents/kg, po after 0.25 to 12 hrs; format: ADME, organism-based
Method in brief: (§1)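 Fed male Sprague-Dawley rats given a single oral dose of 10 mg equiv/kg as 2 mg equiv/mL in 10% hydroxypropyl-β-cyclodextrin. Plasma, CSF, kidney, liver, and cortex and striatum from nonperfused brains sampled from 0.25 to 12 h.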

[3] = system: Brain; assay: Dose normalized AUC (0 to infinity) in MDR1a knock out FVB/N mouse brain at 5 mg equivalents/kg, iv by LC-MS/MS analysis; format: ADME, organism-based; conditions: in vivo
Method in brief: (§2)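 Male mice given a single 5 mg equiv/kg iv bolus: FVB wild type, Bcrp(−/−), Mdr1a/b(−/−) and Mdr1a/b(−/−)/Bcrp(−/−). Brain and plasma concentration–time profiles were used to derive dose-normalized AUC (0–infinity).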

[4] = system: Brain; assay: Dose normalized AUC (0 to infinity) in Sprague-Dawley rat brain at 6.2 mg equivalents/kg, iv; format: ADME, tissue-based; conditions: in vivo
[5] = target: Kynurenine 3-monooxygenase (Mus musculus, UniProt Q91WN4); assay: Inhibition of mouse KMO assessed as conversion of kynurenine to 3-hydroxykynurenine by LC-MS/MS analysis
Method in brief: (§3)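 Mitochondrial fractions from mouse or rat liver tissue used as KMO source. Conversion of kynurenine to 3-hydroxykynurenine quantified by LC-MS/MS; IC50 averaged from triplicate tests.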

[6] = system: Plasma; assay: Dose normalized AUC (0 to infinity) in BCRP and MDR1a knock out FVB/N mouse plasma at 5 mg equivalents/kg, iv by LC-MS/MS analysis; format: ADME, organism-based; conditions: in vivo; method in brief: as §2
[7] = system: Plasma; assay: Dose normalized Cmax in Sprague-Dawley rat plasma at 10 mg equivalents/kg, po after 0.25 to 12 hrs; format: ADME, organism-based; conditions: in vivo
Method in brief: (§4)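 Male Sprague-Dawley rats given a single oral dose of 10 mg equiv/kg as a 2 mg equiv/mL solution in 10% hydroxypropyl-β-cyclodextrin. Plasma, liver, kidney, cortex, striatum and CSF levels were measured from 0.25 to 12 h. Brain tissue was taken from nonperfused brains. CSF AUCN covers 0–8 h because the elimination phase was undefined.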

[8] = system: Cerebrospinal fluid; assay: Dose normalized AUC (0 to infinity) in Sprague-Dawley rat CSF at 10 mg equivalents/kg, po after 0 to 8 hrs; format: ADME, organism-based; conditions: in vivo; method in brief: as §4
[9] = system: Plasma; assay: Dose normalized AUC (0 to infinity) in wild-type FVB/N mouse plasma at 5 mg equivalents/kg, iv by LC-MS/MS analysis; format: ADME, organism-based; conditions: in vivo; method in brief: as §2
[10] = Permeability from basolateral to apical side in human Caco2 cells; format: ADME, cell-based; conditions: Caco-2, read-out: permeability
[11] = system: Rattus norvegicus; assay: Inhibition of KMO in Sprague-Dawley rat plasma assessed as time duration for elevation in kynurenine plasma level at 10 mg/kg, po by […] analysis; format: functional
Method in brief: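 Sprague-Dawley rats given a single 10 mg/kg oral dose. KYN, 3-HK, KYNA and AA were quantified in plasma by LC-MS/MS at multiple time points.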

[12] = target: T1, Kynurenine 3-monooxygenase (Homo sapiens, UniProt O15229); assay: Inhibition of human KMO transfected in CHO cells assessed as conversion of kynurenine to 3-hydroxykynurenine by LC-MS/MS analysis; format: cell-based
[13] = target: T2, Kynurenine 3-monooxygenase (Rattus norvegicus, UniProt O88867); assay: Inhibition of KMO in rat microglia cells; format: cell-based
Method in brief: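 Freshly isolated neonatal rat microglial cultures, induced to express KMO by a pro-inflammatory protocol. Exogenous KYN added; conversion to 3-HK monitored by mass spectrometry.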

[14] = Half life in Sprague-Dawley rat cortex at 10 mg equivalents/kg, po after 0.25 to 12 hrs; format: ADME, organism-based
Method in brief: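 Nonfasted male Sprague-Dawley rats; single oral dose 10 mg equiv/kg as 2 mg equiv/mL solution in 10% hydroxypropyl-β-cyclodextrin. Cortex taken from nonperfused brains, sampled 0.25 to 12 h after dosing. Drug measured by LC-MS/MS; half-life derived from concentration-time profile.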

[15] = Clearance in Sprague-Dawley rat plasma at 6.2 mg equivalents/kg, iv; format: ADME, cell-free
[16] = Half life in Sprague-Dawley rat plasma at 12 mg equivalents/kg, po; format: ADME, cell-free
[17] = Lipophilicity, log P of the compound at pH 7; format: physicochemical; conditions: buffer
[18] = Tmax in Sprague-Dawley rat cortex at 10 mg equivalents/kg, po after 0.25 to 12 hrs; format: ADME, organism-based; method in brief: as §1
[19] = system: Plasma; assay: Dose normalized AUC (0 to infinity) in MDR1a knock out FVB/N mouse plasma at 5 mg equivalents/kg, iv by LC-MS/MS analysis; format: ADME, organism-based; conditions: in vivo; method in brief: as §2
[20] = Volume of distribution at steady state in Sprague-Dawley rat plasma at 6.2 mg equivalents/kg, iv; format: ADME, cell-free; conditions: read-out: Vdss
Method in brief: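 Nonfasted male Sprague-Dawley rats (300−370 g). Single iv tail-vein dose of 6.2 mg equiv/kg (1.24 mg equiv/mL in DMSO:PEG400:water 10:40:50) or oral gavage of 12 mg equiv/kg (1.20 mg equiv/mL in 10% hydroxypropyl-β-cyclodextrin). Terminal bleeds under isoflurane (N = 3) at 0.083−24 h; heparin plasma; tissues snap-frozen.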

[21] = Tmax in Sprague-Dawley rat liver at 10 mg equivalents/kg, po after 0.25 to 12 hrs; format: ADME, organism-based; method in brief: as §1
[22] = Tmax in Sprague-Dawley rat CSF at 10 mg equivalents/kg, po after 0.25 to 12 hrs; format: ADME, organism-based, Cerebrospinal fluid; method in brief: as §1
[23] = target: T2, Kynurenine 3-monooxygenase; assay: Inhibition of rat KMO assessed as conversion of kynurenine to 3-hydroxykynurenine by LC-MS/MS analysis; method in brief: as §3
[24] = system: Cerebrospinal fluid; assay: Dose normalized Cmax in Sprague-Dawley rat CSF at 10 mg equivalents/kg, po after 0.25 to 12 hrs; format: ADME, organism-based; conditions: in vivo; method in brief: as §4
[25] = system: Rattus norvegicus; assay: Inhibition of KMO in po dosed Sprague-Dawley rat plasma assessed as elevation in kynurenic acid plasma level by […] analysis; format: functional, organism-based
[26] = Half life in Sprague-Dawley rat brain at 6.2 mg equivalents/kg, iv; format: ADME, tissue-based
[27] = system: Rattus norvegicus; assay: Inhibition of KMO in po dosed Sprague-Dawley rat plasma assessed as reduction in quinolinic acid plasma level by LC-MS/MS analysis
[28] = Oral bioavailability in Sprague-Dawley rat plasma at 12 mg equivalents/kg
[29] = target: T1, Kynurenine 3-monooxygenase; assay: Inhibition of KMO in human PBMC
[30] = system: Rattus norvegicus; assay: Inhibition of KMO in Sprague-Dawley rat striatum brain microdialysate assessed as time duration for elevation in 3-hydroxykynurenice acid level by 2-fold at 10 mg/kg, po by […] analysis; format: functional
Method in brief: (§5)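 Freely moving Sprague-Dawley rats given 10 mg/kg po, with a microdialysis probe implanted in the striatum. Dialysate was sampled over 0–240 min for free compound and for KYN, KYNA, AA and 3-HK, quantified by LC-MS/MS. Metabolite changes were compared with t = 0 min by 2-way ANOVA.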

[31] = system: Rattus norvegicus; assay: Inhibition of KMO in Sprague-Dawley rat striatum brain microdialysate assessed as time duration for elevation in anthranilic acid level at 10 mg/kg, po by […] analysis; format: functional; method in brief: as §5
[32] = Tmax in Sprague-Dawley rat kidney at 10 mg equivalents/kg, po after 0.25 to 12 hrs; format: ADME, organism-based; method in brief: as §1

T1 sequence (O15229 whole entry): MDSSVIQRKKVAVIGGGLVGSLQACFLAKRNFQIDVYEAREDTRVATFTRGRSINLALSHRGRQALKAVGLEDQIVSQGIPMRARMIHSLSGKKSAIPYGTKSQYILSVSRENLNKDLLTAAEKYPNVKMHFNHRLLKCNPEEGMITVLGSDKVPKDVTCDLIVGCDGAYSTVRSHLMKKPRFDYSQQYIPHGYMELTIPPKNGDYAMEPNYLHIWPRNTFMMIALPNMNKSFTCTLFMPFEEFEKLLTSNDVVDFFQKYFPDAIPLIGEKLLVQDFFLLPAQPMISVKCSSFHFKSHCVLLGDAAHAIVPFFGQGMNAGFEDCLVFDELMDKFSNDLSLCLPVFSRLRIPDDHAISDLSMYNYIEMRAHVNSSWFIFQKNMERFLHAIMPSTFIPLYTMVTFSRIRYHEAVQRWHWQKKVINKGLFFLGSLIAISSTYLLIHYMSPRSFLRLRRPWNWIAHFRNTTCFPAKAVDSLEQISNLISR
T2 sequence (O88867 whole entry): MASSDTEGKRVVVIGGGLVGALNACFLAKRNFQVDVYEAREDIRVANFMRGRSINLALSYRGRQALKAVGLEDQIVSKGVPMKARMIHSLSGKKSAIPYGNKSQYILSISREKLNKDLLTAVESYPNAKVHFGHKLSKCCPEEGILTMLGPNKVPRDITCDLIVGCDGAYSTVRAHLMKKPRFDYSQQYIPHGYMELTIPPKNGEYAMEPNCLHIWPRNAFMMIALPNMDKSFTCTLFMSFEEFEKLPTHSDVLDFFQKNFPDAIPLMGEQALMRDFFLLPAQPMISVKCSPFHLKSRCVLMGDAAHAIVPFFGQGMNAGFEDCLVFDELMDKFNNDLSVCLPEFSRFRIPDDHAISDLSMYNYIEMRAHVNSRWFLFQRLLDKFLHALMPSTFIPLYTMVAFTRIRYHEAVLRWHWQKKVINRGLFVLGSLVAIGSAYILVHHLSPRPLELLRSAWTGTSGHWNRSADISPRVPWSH
Chain of Kynurenine 3-monooxygenase (Mus musculus, UniProt Q91WN4) (Q91WN4 whole entry): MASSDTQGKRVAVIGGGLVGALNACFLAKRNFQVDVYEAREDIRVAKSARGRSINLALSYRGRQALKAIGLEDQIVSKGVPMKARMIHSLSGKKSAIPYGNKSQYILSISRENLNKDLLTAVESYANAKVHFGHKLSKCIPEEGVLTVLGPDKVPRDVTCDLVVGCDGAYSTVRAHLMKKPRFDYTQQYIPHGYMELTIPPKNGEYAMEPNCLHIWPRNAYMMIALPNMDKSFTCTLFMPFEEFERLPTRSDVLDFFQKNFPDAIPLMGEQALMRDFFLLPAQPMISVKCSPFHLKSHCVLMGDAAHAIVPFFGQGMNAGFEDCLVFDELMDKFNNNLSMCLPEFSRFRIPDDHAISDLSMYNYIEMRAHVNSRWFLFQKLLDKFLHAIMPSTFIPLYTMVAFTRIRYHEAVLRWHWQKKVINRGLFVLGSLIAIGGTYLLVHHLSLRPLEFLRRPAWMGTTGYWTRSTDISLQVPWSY

- Tmax [2]: 30 min
- AUC/dose [3]: 0.073 µM·kg·h/mg
- AUC/dose [4]: 0.23 µM·kg·h/mg
- IC50 [5]: 5.1 nM
- AUC/dose [6]: 3.6 µM·kg·h/mg
- Cmax/dose [7]: 2.6 µM·kg/mg
- AUC/dose [8]: 0.014 µM·kg·h/mg
- AUC/dose [9]: 3.1 µM·kg·h/mg
- Papp B→A [10]: 30.4 ×10⁻⁶ cm/s
- IC50 [12]: 8 nM
- IC50 [13]: 72 nM
- half-life [14]: 114 min
- clearance [15]: 4.83 mL/min/kg
- half-life [16]: 144 min
- logD [17]: 0.9
- Tmax [18]: 30 min
- AUC/dose [19]: 2.6 µM·kg·h/mg
- Vd [20]: 0.32 L/kg
- Tmax [21]: 30 min
- Tmax [22]: 30 min
- IC50 [23]: 4 nM
- Cmax/dose [24]: 0.011 µM·kg/mg
- half-life [26]: 42 min
- bioavailability [28]: 64%
- IC50 [29]: 82 nM
- Tmax [32]: 30 min
Structure (SMILES): O=C(O)c1cc(-c2ccc(OC3CC3)c(Cl)c2)ncn1
- inhibition [1]: Dose-dependent effect
- Time [11]: 8 h
- inhibition [25]: Dose-dependent effect
- inhibition [27]: Dose-dependent effect
- Time [30]: 160 min
- Time [31]: 40 min

Source: ChEMBL document CHEMBL3407478, “Development of a series of aryl pyrimidine kynurenine monooxygenase inhibitors as potential therapeutic agents for the treatment of Huntington's disease” (J Med Chem, 2015)
